Consider eleven molecules from ChEMBL document CHEMBL3994589, “Total Synthesis and in Vitro Anti-Tumor-Promoting Activities of Racemic Acetophenone Monomers from Acronychia trifoliolata” (J Nat Prod, 2016).

The subject of series [1] is human gammaherpesvirus 4. Put plainly: Inhibition of TPA-induced EBV-early antigen activation in human Raji cells assessed as reduction in EBV-EA positive cells at 500 molar ratio per TPA after 48 hrs by indirect immunofluorescence method relative to TPA; values are per cent of control.
In series [2] the test system is human gammaherpesvirus 4. The series can be described thus: Inhibition of TPA-induced EBV-early antigen activation in human Raji cells assessed as reduction in EBV-EA positive cells at 100 molar ratio per TPA after 48 hrs by indirect immunofluorescence method relative to TPA; values are per cent of control.
A short description of series [3]: Cytotoxicity against human Raji cells assessed as cell viability at 1000 molar ratio per TPA after 48 hrs by trypan blue staining based method. The note with it: read-out: Activity. Summed up:
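Raji cells exposed to test compounds at 1000 mol ratio to TPA (TPA 32 pmol/mL) in the EBV-EA activation assay; viability of treated cells scored by trypan blue staining and reported as percentage.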

The nature of series [4]: Inhibition of TPA-induced EBV-early antigen activation in human Raji cells after 48 hrs by indirect immunofluorescence method. Format: cell-based, human gammaherpesvirus 4. In outline: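 EBV-EA activation induced in Raji cells by 32 pmol/mL TPA, with compounds tested over molar ratios relative to TPA. IC50 is the compound concentration inhibiting 50% of the positive control activated with 32 nM TPA.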

The subject of series [5] is human gammaherpesvirus 4. Put plainly: Inhibition of TPA-induced EBV-early antigen activation in human Raji cells assessed as reduction in EBV-EA positive cells at 10 molar ratio per TPA after 48 hrs by indirect immunofluorescence method relative to TPA; values are per cent of control.
Series [6] has as its system human gammaherpesvirus 4. The series can be described thus: Inhibition of TPA-induced EBV-early antigen activation in human Raji cells assessed as reduction in EBV-EA positive cells at 1000 molar ratio per TPA after 48 hrs by indirect immunofluorescence method relative to TPA; values are per cent of control.

As usually defined, the IC50 is the concentration that inhibits the measured activity by half. Higher therefore signals lower potency.

On to `COc1c(CC=C(C)C)c2c(c(OC(C)=O)c1C(C)=O)CC(C(C)(C)O)O2` (stereo not given), for which the level, % of control in the series with human gammaherpesvirus 4 [1] was 43.8%; in the series on human gammaherpesvirus 4 [2], 71%; with human gammaherpesvirus 4 [5], 100%; in the series with human gammaherpesvirus 4 [6], 7%. The viability at 48 h, 1000 molar ratio per TPA in series [3] was 60%. The molecule also showed a 50% inhibitory concentration (IC50) in series [4] of 15 µM.
For `COc1c2c(c(CC=C(C)C)c(OC(C)=O)c1C(C)=O)OC(C(C)(C)O)C2` (stereo not given), the level, % of control with human gammaherpesvirus 4 [1] was determined as 33.9%; in the series with human gammaherpesvirus 4 [2], 78.6%; with human gammaherpesvirus 4 [5], 97.8%; in the series with human gammaherpesvirus 4 [6], 5.3%. For the same molecule, the viability at 48 h, 1000 molar ratio per TPA in series [3] came to 60%. The concentration for half-maximal inhibition (IC50) in series [4] stood at 9.6 µM.
With `COc1c(CCC(C)C)c2c(c(O)c1C(C)=O)CC(O)C(C)(C)O2` (stereo not given), the level, % of control was 36.6% in the series with human gammaherpesvirus 4 [1], 78.8% in the series on human gammaherpesvirus 4 [2], 97.8% in the series with human gammaherpesvirus 4 [5] and 0% with human gammaherpesvirus 4 [6]. The viability at 48 h, 1000 molar ratio per TPA in series [3] amounted to 60%. This molecule had a half-inhibitory concentration (IC50) in series [4] of 8.1 µM.
Regarding `COc1c2c(c(CC=C(C)C)c(O)c1C(C)=O)OC(C(C)(C)O)C2` (racemic), the level, % of control with human gammaherpesvirus 4 [1] is 30.6%; with human gammaherpesvirus 4 [2] it was 74.3%; with human gammaherpesvirus 4 [5], 93.3%; with human gammaherpesvirus 4 [6], 0%. The viability at 48 h, 1000 molar ratio per TPA in series [3] was 60%. The molecule further had a half-maximal inhibitory concentration (IC50) in series [4] of 7.7 µM.
For the molecule `COc1c(CC=C(C)C)c(O)c2c(c1C(C)=O)OC(C)(C)C(O)C2` (racemic), the level, % of control with human gammaherpesvirus 4 [1] was determined as 27.1%; in the series with human gammaherpesvirus 4 [2], 68.2%; in the series with human gammaherpesvirus 4 [5], 96.6%; in the series with human gammaherpesvirus 4 [6] it was 1.5%. The viability at 48 h, 1000 molar ratio per TPA in series [3] was 60%. Also, the IC50 in series [4] stood at 8.4 µM.
Regarding `COc1c2c(c(CC=C(C)C)c(O)c1C(C)=O)OC(C)(C)C(O)C2` (racemic), the level, % of control in the series on human gammaherpesvirus 4 [1] is 26.5%; with human gammaherpesvirus 4 [2] it was 65.5%; with human gammaherpesvirus 4 [5], 92.4%; with human gammaherpesvirus 4 [6] it was 0%. Moreover, in series [3], the viability at 48 h, 1000 molar ratio per TPA is 60%. The molecule further gave an IC50 in series [4] of 7.3 µM.
For `COc1c2c(c(CCC(C)C)c(O)c1C(C)=O)OC(C)(C)C(O)C2` (racemic), the level, % of control with human gammaherpesvirus 4 [1] is 31.5%; in the series on human gammaherpesvirus 4 [2] it was 76%; in the series with human gammaherpesvirus 4 [5], 97.7%; with human gammaherpesvirus 4 [6] it was 4.9%. Also, the viability at 48 h, 1000 molar ratio per TPA in series [3] came to 60%. Moreover, inhibition in series [4] was half-maximal at 9.3 µM (IC50).
On to `COc1c2c(cc(O)c1C(C)=O)OC(O)C2` (racemic), for which the level, % of control with human gammaherpesvirus 4 [1] turned out to be 53.3%; in the series with human gammaherpesvirus 4 [2], 77.9%; in the series on human gammaherpesvirus 4 [5], 100%; in the series on human gammaherpesvirus 4 [6], 10.8%. Also, the viability at 48 h, 1000 molar ratio per TPA in series [3] turned out to be 60%. For the same molecule, 15.7 µM corresponded to half-maximal inhibition in series [4] (IC50).
On to `COc1c(CC=C(C)C)c2c(c(O)c1C(C)=O)CC(O)C(C)(C)O2` (racemic), for which the level, % of control was found to be 29.1% with human gammaherpesvirus 4 [1], 72.5% with human gammaherpesvirus 4 [2], 96.9% in the series with human gammaherpesvirus 4 [5] and 3% in the series with human gammaherpesvirus 4 [6]. Also, the viability at 48 h, 1000 molar ratio per TPA in series [3] is 60%. In addition, it took 8.9 µM to reach half-maximal inhibition in series [4] (IC50).
`COc1c(CC=C(C)C)c2c(c(O)c1C(C)=O)CC(C(C)(C)O)O2` (racemic): the level, % of control in the series with human gammaherpesvirus 4 [1] was determined as 32%; in the series on human gammaherpesvirus 4 [2], 75.5%; in the series with human gammaherpesvirus 4 [5], 94.9%; in the series on human gammaherpesvirus 4 [6] it was 0%. In addition, the viability at 48 h, 1000 molar ratio per TPA in series [3] turned out to be 60%. Further, the half-inhibitory concentration (IC50) in series [4] is 8 µM.
With `COc1cc(/C=C/C(=O)CC(=O)/C=C/c2ccc(O)c(OC)c2)ccc1O` [CURCUMIN], the level, % of control with human gammaherpesvirus 4 [1] amounted to 21.1%; with human gammaherpesvirus 4 [2] it was 80.1%; in the series with human gammaherpesvirus 4 [5] it was 100%; with human gammaherpesvirus 4 [6], 0%. The IC50 in series [4] worked out at 12.1 µM.
